This is one part of a sample in which hits are shown more often than they occur.
Fibroblast inh: blocks proliferation of human lung fibroblasts | LL 47 human lung fibroblast viability, ATP luminescence; hits give low values | actives 1.1% (n = 85,000) | AID 719 | viability, % at 10 µM;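 active = viability at or below 50% in the single dose screen; inactive = viability above 50%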;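 also: compound exposure lasted 72 h before the ATP readout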
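Benchmarks: Cell-only wells, no compound | Test system: LL 47 human lung fibroblasts, passage 12 or lower | Input: 1,150 cells/well | Measured by: CellTiter-Glo luminescence measuring cellular ATP | Medium: IMEM, 15% FBS supplement | Schedule: Overnight attachment after seeding, then 72 h compound exposure at 37 °C | Doses: Compound addition at 0.1% DMSO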
H69AR inhibit: blocks growth of human H69AR lung tumor cells. H69AR lung tumor viability, ATP luminescence, 72 h; hits give low values. viability, % at 10 µM. actives 6% (n = 85,000). AID 598;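 active = viability at or below 40%; inactive = viability above 40%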;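 also: multidrug resistant small cell line overexpressing MRP-1 efflux transporter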
Phagocytosis inh: inhibitors of macrophage phagocytosis; actives 0.07% (n = 110,000); inhibition, % at 5 µM; AID 1029; J774A.1 macrophage IgG-bead phagocytosis, imaging;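 active = inhibition above the mean of the plate negative controls plus 5 SD, cut at about 13% in these data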;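 also: phagocytic index as fraction of beads internalized from green versus red external bead signal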
HUVEC inhibit: human endothelial cell proliferation inhibition; actives 1.1% (n = 86,000); viability, % at 10 µM (by protocol); HUVEC proliferation, CellTiter-Glo luminescence, 72 h; hits give low values;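 active = viability at or below 30%; inactive = viability above 30%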
bCat KO growth: beta-catenin-lacking colon tumor cell growth suppression | actives 1.5% (n = 140,000) | viability, % at 10 µM | HCT116 beta-catenin knockout viability, CellTiter-Glo, 60 h; hits give low values | AID 818;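 active = viability at or under a set limit, the compound median less 4 SD, cut at about 6% in these data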
PTEN del growth: suppresses growth of cells with PTEN deletion. HCT116 PTEN-null viability, CellTiter-Glo, 60 h; hits give low values. viability, % at 10 µM. actives 1.2% (n = 140,000). AID 827;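 active = viability at or below a set limit, 4 SD under the median of all tested compounds, cut at about 3.7% in these data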;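 also: PTEN knockout HCT116 line with beta catenin targeted HCT116 as companion control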
Each line names hits and unclear results; the compound was inactive in the other large screens; [ ] = another dose, or the depositor's remark.

COCCCNCCCOc1ccc(C(C)(C)c2ccccc2)cc1	none (no result: Fibroblast inh, H69AR inhibit, HUVEC inhibit)
CC(=O)n1cc(C(C[N+](=O)[O-])SCCN)c2ccccc21 (centres undefined)	Fibroblast inh 24.4, H69AR inhibit 1.6, HUVEC inhibit 21.6 (no result: Phagocytosis inh)
Cc1occc1-c1nnc(SCC(=O)NCc2cccs2)n1-c1ccc(F)cc1	HUVEC inhibit 29.2
Oc1ccccc1-c1nc(NCC2CCCO2)c2ccccc2n1 (centres undefined)	H69AR inhibit 36
Cc1ccccc1-n1ncc2c(SCC(=O)NCc3cccs3)ncnc21	H69AR inhibit 28.0 (no result: Phagocytosis inh)
O=C(Nc1ccc2nn(-c3ccccc3)nc2c1)c1ccc(Br)o1	H69AR inhibit 30
O=C(CCCCl)Oc1ccc2cc(-c3ccc4ccccc4n3)c(=O)oc2c1	none (no result: Fibroblast inh, H69AR inhibit, HUVEC inhibit)
Nc1nnc(SCc2ccc(Cl)cc2)s1	bCat KO growth 0.8, PTEN del growth 0.8 (no result: Phagocytosis inh)
C=CCOc1nc2c(c(=O)n(C)c(=O)n2C)n1Cc1ccccc1Cl	H69AR inhibit 37.6
CCN(CC)C(=O)Cn1nc(-c2ccccc2O)nc1SCC(=O)Nc1ccc(OC)cc1	H69AR inhibit 35.4
Cc1cc(C)c2c(CN3CCN(Cc4ccc5c(c4)OCO5)CC3)cc(=O)oc2c1C	H69AR inhibit 33
c1ccc(C(CN2CCOCC2)c2ccccc2)cc1	none
c1cc2c(cc1C1=Nn3c(nnc3C3CCCCC3)SC1)OCO2	H69AR inhibit 29.5
CCOc1ccc(NC(=O)CSC(N)=O)cc1	H69AR inhibit 15
COC(=O)c1c(NC(=O)CSc2nnc3ccccn23)sc2c1CCC2	none (no result: Fibroblast inh, H69AR inhibit, HUVEC inhibit)
O=c1ccc2cc(O)c(O)cc2o1	H69AR inhibit 37.2 (no result: Phagocytosis inh)
COc1ccc2[nH]c(=O)c(CN(Cc3ccc(C)cc3)Cc3nnnn3CC3CCCO3)cc2c1 (centres undefined)	none
COc1cc(CNCCCN2CCOCC2)cc(Br)c1OCC(=O)N1CCCCC1	none (no result: Fibroblast inh, H69AR inhibit, Phagocytosis inh, HUVEC inhibit)
CN1/C(=C\C=Nc2cc(S(=O)(=O)N3CCOCC3)ccc2N2CCOCC2)C(C)(C)c2ccccc21	none (no result: Fibroblast inh, H69AR inhibit, HUVEC inhibit)
O=C1CCn2nc(-c3ccc(Cl)cc3)cc2N1	HUVEC inhibit 17
CC(=O)O[C@]1(C(C)=O)CC[C@H]2[C@@H]3C[C@H](C)C4=CC(=O)CC[C@]4(C)[C@H]3CC[C@@]21C	H69AR inhibit 5.1 (no result: Phagocytosis inh)
Cc1cccn2c(=O)c3cc(C#N)c(=NC(=O)c4ccncc4)n(Cc4ccco4)c3nc12	none (no result: Phagocytosis inh, bCat KO growth, PTEN del growth)
CCCCn1nc(C(=O)N[C@@H](CCSC)c2nc3ccccc3[nH]2)c2ccccc2c1=O	H69AR inhibit 36
Cc1cc(C)nc(Sc2nc(Cl)nc(N(c3ccccc3)c3ccccc3)n2)n1	none (no result: Fibroblast inh, H69AR inhibit, Phagocytosis inh, HUVEC inhibit)
Cc1cccc(/C=c2\s/c(=C\C(=O)C(C)(C)C)[nH]c2=O)c1	H69AR inhibit 6.8
CC(C)N(C(=O)c1ccccc1-c1ccccc1)C(C)C	none
CCOc1ccc(C(=O)CCN2CCCCC2)cc1	none
CN(C)CCCCNCCCNC(=O)/C=N\O	Phagocytosis inh 54[artifact]
O=C(CC(Nc1ccc(Cl)cc1)C(=O)O)c1ccccc1 (centres undefined)	none (no result: Phagocytosis inh)
CCOc1ccccc1N1CCN(c2nc3ccccc3nc2C(C#N)C(=O)OC)CC1 (centres undefined)	none (no result: Fibroblast inh, H69AR inhibit, Phagocytosis inh, HUVEC inhibit)
CCCOc1ccc(C(O)C(CN2CCOCC2)c2ccccc2)cc1 (centres undefined)	none
O=C(CN1CCN(S(=O)(=O)c2ccccc2)CC1)Nc1ccccc1C(=O)c1ccccc1	none (no result: Fibroblast inh, H69AR inhibit, HUVEC inhibit)
CC(OC(=O)c1ccc(S(=O)(=O)NCc2ccco2)cc1)C(=O)Nc1ncc(Cl)cc1Cl (centres undefined)	none (no result: Fibroblast inh, H69AR inhibit, HUVEC inhibit)
Cc1ccc(C23CC4CC(CC(C(=O)N5CCOCC5)(C4)C2)C3)cc1	none
Cc1ccc(-n2c(C)cc(C3N=C(N)Nc4nc5ccccc5n43)c2C)c(C)c1 (centres undefined)	H69AR inhibit 33, HUVEC inhibit 16
O=C1c2[nH]nc(-c3ccccc3O)c2C(c2ccc(F)cc2)N1Cc1ccco1 (centres undefined)	H69AR inhibit 1.8
CN1CCN(c2ccc([N+](=O)[O-])cc2/C=N/NC(=O)c2cccc([N+](=O)[O-])c2)CC1	bCat KO growth 5.3 (no result: Fibroblast inh, H69AR inhibit, HUVEC inhibit)
COc1ccc(C(=O)NC(=O)Nc2cc(C)ccn2)cc1	H69AR inhibit 40
Cn1c(CSc2nc3ccccc3s2)nnc1SCC(=O)NCc1cccnc1	none (no result: Phagocytosis inh)
Cc1cccc(NC(=O)c2ccc([N+](=O)[O-])s2)c1C	bCat KO growth 2.9, PTEN del growth 2.2 (no result: Fibroblast inh, H69AR inhibit, HUVEC inhibit)
Cc1ccc(Cn2c(=N)n(CC(O)c3ccco3)c3ccccc32)cc1 (centres undefined)	none
CCOc1ccc(NC(=O)CN2CCN(CC(=O)Nc3ccc(F)cc3)CC2)cc1	H69AR inhibit 30 (no result: Phagocytosis inh)
Cc1[nH]n(-c2ccccc2)c(=O)c1/C=N/NC(=O)COc1ccccc1[N+](=O)[O-]	none (no result: Fibroblast inh, H69AR inhibit, HUVEC inhibit)
COc1ccccc1/C=C/C(=O)NCC(=O)N/N=C/c1cc(Br)ccc1OC	H69AR inhibit 19
Cc1cc(NC(=O)c2ccc3nc(-c4ccccc4)c(-c4ccccc4)nc3c2)no1	Fibroblast inh 18, H69AR inhibit 16
O=C(CSc1nc2ccccc2[nH]1)Nc1nc(-c2ccc(Br)cc2)cs1	none (no result: Fibroblast inh, H69AR inhibit, HUVEC inhibit)
CCn1ncc(C2=NOC(C(=O)NCc3ccccc3)C2)c1C (centres undefined)	Fibroblast inh 48.5, H69AR inhibit 26.0
CCOc1ccc(NC(=O)CSc2nnc(CCNC(=O)c3ccc(OC)cc3)n2C)cc1	none
Cc1n[nH]c(C)c1S(=O)(=O)N(CC(=O)N1CCc2ccccc21)c1ccc(C(C)C)cc1	H69AR inhibit 31
O=C(CNc1ccccc1)N/N=C/c1cn(-c2ccccc2)nc1-c1ccccc1	none (no result: Fibroblast inh, H69AR inhibit, HUVEC inhibit)
Cc1csc(NC(=O)CSc2nnc(-c3ccc(S(=O)(=O)N4CCCC4)cc3)o2)n1	H69AR inhibit 34
CCC(c1nnc(SCC(=O)NCCc2ccc(Cl)cc2Cl)o1)N(C)C (centres undefined)	none
CCOc1ccc(NC(=O)CCN2CCN(c3ccccc3OC)CC2)cc1	none
Cc1ccc2c(CN3CCN(Cc4ccc5c(c4)OCO5)CC3)cc(=O)oc2c1C	none
CC(C)(C)C(=O)/C(=C\c1ccc([N+](=O)[O-])cc1)n1cncn1	Fibroblast inh 2.1, HUVEC inhibit 2.1, bCat KO growth 1.4, PTEN del growth 1.6 (no result: Phagocytosis inh)
CCn1c(=NC(=O)CSC(C)=O)sc2cc(F)ccc21	H69AR inhibit 28
CC1(C)Cc2c(C#N)c(SCCOc3ccccc3)nc(N3CCOCC3)c2CO1	H69AR inhibit 32
C=CCn1c(SCc2c(C)noc2C)nc2sc(C)c(C)c2c1=O	H69AR inhibit 20
COc1cc2c(cc1NC(=O)CSc1ccc(C)cc1)oc1ccccc12	none (no result: Fibroblast inh, H69AR inhibit, Phagocytosis inh, HUVEC inhibit)
FC(F)(F)c1ccc(N2CCOCC2)c(Nc2nc3ccccc3n3cnnc23)c1	bCat KO growth 0.8, PTEN del growth 0.4 (no result: Fibroblast inh, H69AR inhibit, Phagocytosis inh, HUVEC inhibit)
COc1cc(CC(=O)NCCc2ccc(S(N)(=O)=O)cc2)cc(OC)c1OC	none (no result: Fibroblast inh, H69AR inhibit, HUVEC inhibit)

Assay outcomes: PubChem BioAssay, several laboratories
